Experimental data from ChEMBL document CHEMBL1134346, “Labeling and evaluation of N-[11C]methylated quinoline-2-carboxamides as potential radioligands for visualization of peripheral benzodiazepine receptors” (J Med Chem, 2001).

Tests used:
Rattus norvegicus [1] = species on record: Rattus norvegicus; assay: Tissue (plasma) distribution in Albino male CD rats after 90 minutes expressed as percent of injected dose per gram of organ.; assay type: ADME, organism-based; conditions: in vivo, 1.5 h
Procedure, shortened: (§1)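 Male albino CD rats (225-250 g) received the 11C-labelled radioligand in saline by tail-vein injection. Three rats per time point were decapitated under light ether anaesthesia at 5, 15, 30, 60 or 90 min. Blood was collected heparinized and plasma separated by centrifugation. The pituitary was dissected from the brain. Lung, liver (three-lobe pieces) and right deltoid muscle were sampled, washed in cold saline, gamma-counted and weighed. Results are %I.D./g.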

[2] = target: Translocator protein (Rattus norvegicus) (UniProt P16257); assay: Tissue (blood) concentration of radioactivity at 30 min post-injection into Albino male CD rats after pretreatment with cold PK 11195.; assay type: functional, tissue-based
Procedure, shortened: (§2)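 Separate groups of five rats received tail-vein PK 11195 (1.4-1.6 mg; 5 mg/kg) in 30 µL DMSO:EtOH 1:1, or vehicle alone, immediately before iv radioligand (90-170 µCi in saline, 0.9-1 Ci/µmol). Rats were decapitated at 30 min and tissues gamma-counted; values are %I.D./g.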

Rattus norvegicus [3] = species on record: Rattus norvegicus; assay: Tissue (spleen) distribution in Albino male CD rats after 15 minutes expressed as percent of injected dose per gram of organ.; assay type: ADME, organism-based; conditions: in vivo, 0.25 h
[4] = target: Translocator protein (Rattus norvegicus) (UniProt P16257); assay: Tissue (pituitary) concentration of radioactivity at 30 min post-injection into Albino male CD rats after pretreatment with cold PK 11195.; assay type: functional, tissue-based; conditions: Pituitary gland
Procedure, shortened: (§3)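 Blocking study in male albino CD rats, five per group. Immediately before the 11C radioligand (in saline, i.v. tail vein), rats received 30 µL tail-vein PK 11195 (5 mg/kg; 1.4-1.6 mg) in DMSO:EtOH 1:1, or vehicle. Rats were decapitated at 30 min. Tissues were dissected, washed, gamma-counted and weighed as in the biodistribution study. Results are %I.D./g.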

Rattus norvegicus [5] = species on record: Rattus norvegicus; assay: Tissue (liver) distribution in Albino male CD rats after 90 minutes expressed as percent of injected dose per gram of organ.; assay type: ADME, organism-based; conditions: in vivo, 1.5 h; procedure, shortened: as §1
Rattus norvegicus [6] = species on record: Rattus norvegicus; assay: Tissue (testicle) distribution in Albino male CD rats after 60 minutes expressed as percent of injected dose per gram of organ.; assay type: ADME, organism-based; conditions: in vivo, 1 h; procedure, shortened: as §1
Rattus norvegicus [7] = species on record: Rattus norvegicus; assay: Tissue (lung) distribution in Albino male CD rats after 5 minutes expressed as percent of injected dose per gram of organ.; assay type: ADME, organism-based; conditions: in vivo; procedure, shortened: as §1
Rattus norvegicus [8] = species on record: Rattus norvegicus; assay: Tissue (plasma) distribution in Albino male CD rats after 15 minutes expressed as percent of injected dose per gram of organ.; assay type: ADME, organism-based; conditions: in vivo, 0.25 h; procedure, shortened: as §1
Rattus norvegicus [9] = species on record: Rattus norvegicus; assay: Tissue (spleen) distribution in Albino male CD rats after 5 minutes expressed as percent of injected dose per gram of organ.; assay type: ADME, organism-based; conditions: in vivo; procedure, shortened: as §1
Rattus norvegicus [10] = species on record: Rattus norvegicus; assay: Tissue (muscle) distribution in Albino male CD rats after 5 minutes expressed as percent of injected dose per gram of organ.; assay type: ADME, organism-based; conditions: in vivo; procedure, shortened: as §1
Rattus norvegicus [11] = species on record: Rattus norvegicus; assay: Tissue (cortex) distribution in Albino male CD rats after 15 minutes expressed as percent of injected dose per gram of organ.; assay type: ADME, organism-based; conditions: in vivo, 0.25 h
Procedure, shortened: (§4)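 Radioligand given in saline into tail vein of male albino CD rats (225-250 g); 100-200 µCi per animal, 1-2 Ci/µmol at injection depending on radioligand. Three rats per time point were decapitated under light ether anaesthesia. Blood, plasma, brain regions and washed organs were weighed and gamma-counted. Uptake is %I.D./g tissue, mean ± SD.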

Rattus norvegicus [12] = species on record: Rattus norvegicus; assay: Tissue (lung) distribution in Albino male CD rats after 15 minutes expressed as percent of injected dose per gram of organ.; assay type: ADME, organism-based; conditions: in vivo, 0.25 h; procedure, shortened: as §1
Rattus norvegicus [13] = species on record: Rattus norvegicus; assay: Tissue (kidney) distribution in Albino male CD rats after 30 minutes expressed as percent of injected dose per gram of organ.; assay type: ADME, organism-based; conditions: in vivo, 0.5 h; procedure, shortened: as §4
Rattus norvegicus [14] = species on record: Rattus norvegicus; assay: Tissue (heart) distribution in Albino male CD rats after 90 minutes expressed as percent of injected dose per gram of organ.; assay type: ADME, organism-based; conditions: in vivo, 1.5 h; procedure, shortened: as §4
Rattus norvegicus [15] = species on record: Rattus norvegicus; assay: Tissue (pituitary) distribution in Albino male CD rats after 5 minutes expressed as percent of injected dose per gram of organ.; assay type: ADME, organism-based, Pituitary gland; conditions: in vivo; procedure, shortened: as §1
Rattus norvegicus [16] = species on record: Rattus norvegicus; assay: Tissue (plasma) distribution in Albino male CD rats after 30 minutes expressed as percent of injected dose per gram of organ.; assay type: ADME, organism-based; conditions: in vivo, 0.5 h; procedure, shortened: as §1
Rattus norvegicus [17] = species on record: Rattus norvegicus; assay: Tissue (cerebellum) distribution in Albino male CD rats after 30 minutes expressed as percent of injected dose per gram of organ.; assay type: ADME, organism-based; conditions: in vivo, 0.5 h; procedure, shortened: as §4
Rattus norvegicus [18] = species on record: Rattus norvegicus; assay: Tissue (muscle) distribution in Albino male CD rats after 60 minutes expressed as percent of injected dose per gram of organ.; assay type: ADME, organism-based; conditions: in vivo, 1 h; procedure, shortened: as §1
Rattus norvegicus [19] = species on record: Rattus norvegicus; assay: Tissue (pituitary) distribution in Albino male CD rats after 90 minutes expressed as percent of injected dose per gram of organ.; assay type: ADME, organism-based, Pituitary gland; conditions: in vivo, 1.5 h; procedure, shortened: as §1
Rattus norvegicus [20] = species on record: Rattus norvegicus; assay: Tissue (cortex) distribution in Albino male CD rats after 60 minutes expressed as percent of injected dose per gram of organ.; assay type: ADME, organism-based; conditions: in vivo, 1 h; procedure, shortened: as §4
[21] = target: Translocator protein (Rattus norvegicus) (UniProt P16257); assay: Tissue (spleen) concentration of radioactivity at 30 min post-injection into Albino male CD rats after pretreatment with cold PK 11195.; assay type: functional, tissue-based; procedure, shortened: as §3
Rattus norvegicus [22] = species on record: Rattus norvegicus; assay: Tissue (lung) distribution in Albino male CD rats after 30 minutes expressed as percent of injected dose per gram of organ.; assay type: ADME, organism-based; conditions: in vivo, 0.5 h; procedure, shortened: as §1
Rattus norvegicus [23] = species on record: Rattus norvegicus; assay: Tissue (testicle) distribution in Albino male CD rats after 15 minutes expressed as percent of injected dose per gram of organ.; assay type: ADME, organism-based; conditions: in vivo, 0.25 h; procedure, shortened: as §1
Rattus norvegicus [24] = species on record: Rattus norvegicus; assay: Tissue (muscle) distribution in Albino male CD rats after 90 minutes expressed as percent of injected dose per gram of organ.; assay type: ADME, organism-based; conditions: in vivo, 1.5 h; procedure, shortened: as §1
Rattus norvegicus [25] = species on record: Rattus norvegicus; assay: Tissue (pituitary) concentration of radioactivity at 30 min post-injection into Albino male CD rats with vehicle.; assay type: ADME, organism-based, Pituitary gland; conditions: in vivo, 0.5 h; procedure, shortened: as §3
Rattus norvegicus [26] = species on record: Rattus norvegicus; assay: Tissue (heart) distribution in Albino male CD rats after 30 minutes expressed as percent of injected dose per gram of organ.; assay type: ADME, organism-based; conditions: in vivo, 0.5 h; procedure, shortened: as §4
Rattus norvegicus [27] = species on record: Rattus norvegicus; assay: Tissue (spleen) distribution in Albino male CD rats after 90 minutes expressed as percent of injected dose per gram of organ.; assay type: ADME, organism-based; conditions: in vivo, 1.5 h
Rattus norvegicus [28] = species on record: Rattus norvegicus; assay: Tissue (heart) distribution in Albino male CD rats after 60 minutes expressed as percent of injected dose per gram of organ.; assay type: ADME, organism-based; conditions: in vivo, 1 h; procedure, shortened: as §4
[29] = target: Translocator protein (Rattus norvegicus) (UniProt P16257); assay: Tissue (heart) concentration of radioactivity at 30 min post-injection into Albino male CD rats after pretreatment with cold PK 11195.; assay type: functional; procedure, shortened: as §2
Rattus norvegicus [30] = species on record: Rattus norvegicus; assay: Tissue (kidney) distribution in Albino male CD rats after 15 minutes expressed as percent of injected dose per gram of organ.; assay type: ADME, organism-based; conditions: in vivo, 0.25 h; procedure, shortened: as §4
Rattus norvegicus [31] = species on record: Rattus norvegicus; assay: Tissue (blood) distribution in Albino male CD rats after 60 minutes expressed as percent of injected dose per gram of organ.; assay type: ADME, organism-based; conditions: in vivo, 1 h; procedure, shortened: as §4
Rattus norvegicus [32] = species on record: Rattus norvegicus; assay: Tissue (spleen) distribution in Albino male CD rats after 30 minutes expressed as percent of injected dose per gram of organ.; assay type: ADME, organism-based; conditions: in vivo, 0.5 h; procedure, shortened: as §1
[33] = target: Translocator protein (Rattus norvegicus) (UniProt P16257); assay: Tissue (kidney) concentration of radioactivity at 30 min post-injection into Albino male CD rats after pretreatment with cold PK 11195.; assay type: functional, tissue-based; procedure, shortened: as §2
Rattus norvegicus [34] = species on record: Rattus norvegicus; assay: Tissue (cortex) distribution in Albino male CD rats after 30 minutes expressed as percent of injected dose per gram of organ.; assay type: ADME, organism-based; conditions: in vivo, 0.5 h; procedure, shortened: as §4
Rattus norvegicus [35] = species on record: Rattus norvegicus; assay: Tissue (muscle) distribution in Albino male CD rats after 30 minutes expressed as percent of injected dose per gram of organ.; assay type: ADME, organism-based; conditions: in vivo, 0.5 h; procedure, shortened: as §1
Rattus norvegicus [36] = species on record: Rattus norvegicus; assay: Tissue (kidney) distribution in Albino male CD rats after 90 minutes expressed as percent of injected dose per gram of organ.; assay type: ADME, organism-based; conditions: in vivo, 1.5 h; procedure, shortened: as §4
Rattus norvegicus [37] = species on record: Rattus norvegicus; assay: Tissue (plasma) distribution in Albino male CD rats after 5 minutes expressed as percent of injected dose per gram of organ.; assay type: ADME, organism-based; conditions: in vivo; procedure, shortened: as §1
Rattus norvegicus [38] = species on record: Rattus norvegicus; assay: Tissue (muscle) concentration of radioactivity at 30 min post-injection into Albino male CD rats with vehicle.; assay type: ADME, organism-based; conditions: in vivo, 0.5 h; procedure, shortened: as §3
Rattus norvegicus [39] = species on record: Rattus norvegicus; assay: Tissue (lung) distribution in Albino male CD rats after 90 minutes expressed as percent of injected dose per gram of organ.; assay type: ADME, organism-based; conditions: in vivo, 1.5 h; procedure, shortened: as §1
Rattus norvegicus [40] = species on record: Rattus norvegicus; assay: Tissue (adrenal gland) distribution in Albino male CD rats after 60 minutes expressed as percent of injected dose per gram of organ.; assay type: ADME, organism-based; conditions: in vivo, 1 h; procedure, shortened: as §4

Chain of Translocator protein (Rattus norvegicus) (P16257 whole entry, looked up): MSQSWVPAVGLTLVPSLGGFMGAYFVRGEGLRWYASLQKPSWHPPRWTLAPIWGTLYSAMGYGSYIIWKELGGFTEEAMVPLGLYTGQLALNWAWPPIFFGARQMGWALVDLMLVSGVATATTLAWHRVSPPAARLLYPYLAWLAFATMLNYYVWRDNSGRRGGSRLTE

I.D./g (Rattus norvegicus [1]): 0.04%
I.D./g [2]: > 0.04%
I.D./g (Rattus norvegicus [3]): 0.75%
I.D./g [4]: > 0.06%
I.D./g (Rattus norvegicus [5]): 0.39%
I.D./g (Rattus norvegicus [6]): 0.09%
I.D./g (Rattus norvegicus [7]): 2.37%
I.D./g (Rattus norvegicus [8]): 0.09%
I.D./g (Rattus norvegicus [9]): 0.34%
I.D./g (Rattus norvegicus [10]): 0.06%
I.D./g (Rattus norvegicus [11]): 0.11%
I.D./g (Rattus norvegicus [12]): 2.25%
I.D./g (Rattus norvegicus [13]): 0.55%
I.D./g (Rattus norvegicus [14]): 0.58%
I.D./g (Rattus norvegicus [15]): 0.16%
I.D./g (Rattus norvegicus [16]): 0.06%
I.D./g (Rattus norvegicus [17]): 0.09%
I.D./g (Rattus norvegicus [18]): 0.07%
I.D./g (Rattus norvegicus [19]): 0.15%
I.D./g (Rattus norvegicus [20]): 0.07%
I.D./g [21]: < 0.09%
I.D./g (Rattus norvegicus [22]): 2.09%
I.D./g (Rattus norvegicus [23]): 0.09%
I.D./g (Rattus norvegicus [24]): 0.08%
I.D./g (Rattus norvegicus [25]): 0.09%
I.D./g (Rattus norvegicus [26]): 0.73%
I.D./g (Rattus norvegicus [27]): 0.71%
I.D./g (Rattus norvegicus [28]): 0.6%
I.D./g [29]: < 0.11%
I.D./g (Rattus norvegicus [30]): 0.73%
I.D./g (Rattus norvegicus [31]): 0.08%
I.D./g (Rattus norvegicus [32]): 0.77%
I.D./g [33]: 0.12%
I.D./g (Rattus norvegicus [34]): 0.1%
I.D./g (Rattus norvegicus [35]): 0.1%
I.D./g (Rattus norvegicus [36]): 0.46%
I.D./g (Rattus norvegicus [37]): 0.11%
I.D./g (Rattus norvegicus [38]): 0.05%
I.D./g (Rattus norvegicus [39]): 1.55%
I.D./g (Rattus norvegicus [40]): 2.85%
SMILES: CCC(C)N(C)C(=O)c1nc2ccccc2c(-c2ccccc2F)c1C (stereo not given)
